What all share (settings): in vivo
In data set [1] the test system is Blood. Put plainly: Biodistribution in blood of C57BL/6 mouse bearing mouse B16-F0 cells at 0.74 to 0.92 MBq, iv after 1 hr. In kind it is ADME, organism-based. In short, it runs like this:
(§1)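 Male C57BL6 mice with s.c. left-flank B16-F0 melanoma (5 × 10⁵ cells in PBS). Two mice per time point frozen in liquid nitrogen after CO₂ sacrifice. Eight 40 µm whole-body cryosections per mouse read by multiwire proportional counter. cpm/mm² converted to kBq/g and expressed as %ID/g.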

In data set [2] the test system is Liver. Put plainly: Biodistribution in liver of C57BL/6 mouse bearing mouse B16-F0 cells at 0.74 to 0.92 MBq, iv after 3 hrs. In kind it is ADME, organism-based. In short, it runs like this: as §1
Data set [3] concerns Kidney. Put plainly: Biodistribution in kidney of C57BL/6 mouse bearing mouse B16-F0 cells at 0.74 to 0.92 MBq, iv after 3 hrs. The data set is classed as ADME, organism-based. In short, it runs like this:
as §1

A short description of data set [4]: Ratio of drug level in tumor to brain of C57BL/6 mouse bearing mouse B16-F0 cells at 0.74 to 0.92 MBq, iv after 1 hr. In kind it is ADME, organism-based. In short, it runs like this: (§2)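 Tumour and organ radioactive concentrations came from whole-body cryosection counting (40 µm slices, eight per mouse, two mice per time) after tail-vein injection of the [¹²⁵I]-labelled compound (0.1 µmol) into male C57BL6 mice bearing s.c. B16-F0 melanoma. Each value is the ratio of the tumour concentration to the organ concentration.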

The nature of data set [5]: Drug excretion in mouse B16-F0 cells bearing C57BL/6 mouse urine at 0.74 to 0.92 MBq, iv after 72 hrs. The data set is classed as ADME, organism-based. In short, it runs like this: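 Urine was collected from two B16-F0 tumour-bearing C57BL6 mice for up to 72 h after iv tail-vein injection of the [¹²⁵I]-labelled compound (0.1 µmol). Samples were counted to give cumulative urinary excretion as %ID.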

For data set [6], the system named is Pancreas. Nature of the data set: Biodistribution in pancreas of C57BL/6 mouse bearing mouse B16-F0 cells at 0.74 to 0.92 MBq, iv after 6 hrs. The data set is classed as ADME, organism-based. In short, it runs like this:
as §1

A short description of data set [7]: Biodistribution in gall bladder of C57BL/6 mouse bearing mouse B16-F0 cells at 0.74 to 0.92 MBq, iv after 3 hrs. The data set is classed as ADME, organism-based. Put shortly: as §1
Data set [8] is described as follows: Biodistribution in Stomach content of C57BL/6 mouse bearing mouse B16-F0 cells at 0.74 to 0.92 MBq, iv after 24 hrs. The data set is classed as ADME, organism-based. In short, it runs like this: as §1
Data set [9] can be described thus: Biodistribution in tumor of C57BL/6 mouse bearing mouse B16-F0 cells at 0.74 to 0.92 MBq, iv after 3 hrs. In kind it is ADME, organism-based, Neoplasm. Put shortly: (§3)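 [¹²⁵I]-labelled compound given iv by tail vein (0.1 µmol per mouse) to male C57BL6 mice bearing s.c. B16-F0 flank tumours (5 × 10⁵ cells in PBS). Two mice per time point were killed by CO₂, frozen in liquid nitrogen and cut into 40 µm cryosections, eight slices per mouse. Slice radioactivity was read on a multiwire proportional counter, converted to kBq/g and reported as %ID/g.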

Data set [10] in a line: Biodistribution in gall bladder of C57BL/6 mouse bearing mouse B16-F0 cells at 0.74 to 0.92 MBq, iv after 6 hrs. In kind it is ADME, organism-based. In short, it runs like this: as §1
A short description of data set [11]: Ratio of drug level in tumor to liver of C57BL/6 mouse bearing mouse B16-F0 cells at 0.74 to 0.92 MBq, iv after 3 hrs. The data set is classed as ADME, organism-based. Put shortly:
as §2

In data set [12] the test system is Thyroid gland. Nature of the data set: Biodistribution in thyroid of C57BL/6 mouse bearing mouse B16-F0 cells at 0.74 to 0.92 MBq, iv after 72 hrs. The data set is classed as ADME, organism-based. Put shortly: as §3
Data set [13] concerns Pancreas. Put plainly: Biodistribution in pancreas of C57BL/6 mouse bearing mouse B16-F0 cells at 0.74 to 0.92 MBq, iv after 3 hrs. In kind it is ADME, organism-based. In short, it runs like this: as §1
The subject of data set [14] is Brain. Nature of the data set: Biodistribution in brain of C57BL/6 mouse bearing mouse B16-F0 cells at 0.74 to 0.92 MBq, iv after 6 hrs. In kind it is ADME, organism-based. Put shortly: as §1
Data set [15] in a line: Ratio of drug level in tumor to liver of C57BL/6 mouse bearing mouse B16-F0 cells at 0.74 to 0.92 MBq, iv after 6 hrs. The data set is classed as ADME, organism-based. In short, it runs like this:
as §2

For data set [16], the system named is Liver. Put plainly: Biodistribution in liver of C57BL/6 mouse bearing mouse B16-F0 cells at 0.74 to 0.92 MBq, iv after 6 hrs. The data set is classed as ADME, organism-based. In short, it runs like this: as §1
In data set [17] the test system is Thyroid gland. Nature of the data set: Biodistribution in thyroid of C57BL/6 mouse bearing mouse B16-F0 cells at 0.74 to 0.92 MBq, iv after 3 hrs. In kind it is ADME, organism-based. In short, it runs like this:
as §3

Data set [18] in a line: Biodistribution in uvea of C57BL/6 mouse bearing mouse B16-F0 cells at 0.74 to 0.92 MBq, iv after 24 hrs. In kind it is ADME, organism-based, Uveal tract. Put shortly: as §3
A short description of data set [19]: Biodistribution in intestinal content of C57BL/6 mouse bearing mouse B16-F0 cells at 0.74 to 0.92 MBq, iv after 6 hrs. The data set is classed as ADME, organism-based. Put shortly: as §1
A short description of data set [20]: Biodistribution in tumor of C57BL/6 mouse bearing mouse B16-F0 cells at 0.74 to 0.92 MBq, iv after 6 hrs. The data set is classed as ADME, organism-based, Neoplasm. In short, it runs like this: as §3
Data set [21] in a line: Ratio of drug level in tumor to brain of C57BL/6 mouse bearing mouse B16-F0 cells at 0.74 to 0.92 MBq, iv after 6 hrs. The data set is classed as ADME, organism-based. Put shortly:
as §2

Data set [22] in a line: Ratio of drug level in tumor to liver of C57BL/6 mouse bearing mouse B16-F0 cells at 0.74 to 0.92 MBq, iv after 1 hr. In kind it is ADME, organism-based. In short, it runs like this: as §2
The test system of data set [23] is Blood. Put plainly: Biodistribution in blood of C57BL/6 mouse bearing mouse B16-F0 cells at 0.74 to 0.92 MBq, iv after 6 hrs. In kind it is ADME, organism-based. Put shortly: as §1
Data set [24] concerns Thyroid gland. Nature of the data set: Biodistribution in thyroid of C57BL/6 mouse bearing mouse B16-F0 cells at 0.74 to 0.92 MBq, iv after 1 hr. The data set is classed as ADME, organism-based. In short, it runs like this: as §3
Data set [25] in a line: Biodistribution in Stomach content of C57BL/6 mouse bearing mouse B16-F0 cells at 0.74 to 0.92 MBq, iv after 3 hrs. In kind it is ADME, organism-based. In short, it runs like this:
as §1

For data set [26], the system named is Liver. Nature of the data set: Biodistribution in liver of C57BL/6 mouse bearing mouse B16-F0 cells at 0.74 to 0.92 MBq, iv after 24 hrs. In kind it is ADME, organism-based. Put shortly:
as §1

The nature of data set [27]: Ratio of drug level in tumor to liver of C57BL/6 mouse bearing mouse B16-F0 cells at 0.74 to 0.92 MBq, iv after 24 hrs. The data set is classed as ADME, organism-based. In short, it runs like this:
as §2

Each structure is given as a SMILES string.

With `CCN(CC)CCNC(=O)c1ccc([125I])nc1.Cl.Cl`, the Drug uptake in data set [1] is on record as 6.67 % ID/g; in data set [2], 3.01 % ID/g; in data set [3], 3.26 % ID/g; in data set [6] it was 2.27 % ID/g; in data set [7], 6.78 % ID/g; in [8] it was 1.46 % ID/g. Moreover, the Drug uptake in data set [9] is 9.3 % ID/g; in data set [10], 4.9 % ID/g; in data set [12] it was 178.8 % ID/g; in data set [13], 2.53 % ID/g; in data set [14] it was 0.12 % ID/g; in data set [16], 2.09 % ID/g. The Drug uptake in data set [17] is given as 59.09 % ID/g; in data set [18], 6.07 % ID/g; in data set [19], 2.98 % ID/g; in [20], 7 % ID/g; in data set [23], 3.71 % ID/g; in [24], 25.29 % ID/g. Moreover, the Drug uptake in data set [25] came out at 42.71 % ID/g. The Ratio is 24.2 in [4]; 3.08 in data set [11]; 3.33 in data set [15]; 58.08 in [21]; 3.01 in data set [22]. Also, the Activity in data set [5] came out at 67.3%.

On to `CCN(CC)CCNC(=O)c1ccc2cc([125I])ccc2c1.Cl`, for which the Drug uptake came out at 2.97 % ID/g in [1]; 4.75 % ID/g in [2]; 5.65 % ID/g in data set [3]; 3.1 % ID/g in [8]; 11.4 % ID/g in data set [9]; 8.19 % ID/g in data set [13]. Moreover, the Drug uptake in [14] worked out at 0.25 % ID/g; in [16], 2.73 % ID/g; in data set [18], 12.28 % ID/g; in data set [19], 18.72 % ID/g; in data set [20], 9 % ID/g; in data set [23] it was 1.74 % ID/g. The Drug uptake in data set [25] is on record as 24.69 % ID/g. The Ratio is given as 2.97 in [4]; 2.4 in data set [11]; 3.28 in [15]; 35.8 in data set [21]; 1.37 in data set [22]. Besides, the Activity in data set [5] is 43.7%.

As for `CCN(CC)CCNC(=O)c1cc2cc([125I])ccc2o1.Cl`, the Drug uptake came to 3.57 % ID/g in [1]; 2.74 % ID/g in data set [2]; 3.09 % ID/g in [3]; 0.45 % ID/g in data set [26]; 1.61 % ID/g in data set [8]; 7.5 % ID/g in data set [9]. Besides, the Drug uptake was 15.7 % ID/g in [12]; 1.77 % ID/g in data set [16]; 22.43 % ID/g in data set [17]; 9.95 % ID/g in [18]; 135.67 % ID/g in data set [19]; 7.8 % ID/g in data set [20]. Moreover, the values for the Drug uptake in data set [23], in data set [24] and in data set [25] were 1.28 % ID/g, 16.78 % ID/g and 16.07 % ID/g, respectively. The Ratio in data set [4] stood at 6; in data set [27], 11.2; in data set [11] it was 2.74; in [15], 4.41; in [22] it was 1.36. The compound also displayed an Activity in data set [5] of 21.4%.

Values taken from ChEMBL document CHEMBL1150393, “Evaluation of radiolabeled (hetero)aromatic analogues of N-(2-diethylaminoethyl)-4-iodobenzamide for imaging and targeted radionuclide therapy of melanoma” (J Med Chem, 2008).
